Screening data (PubChem)
hERG rescue – shields human hERG channel from block by proarrhythmic agents; Q12809; CHO-hERG, FluxOR thallium flux, dofetilide IC70 present; activation (rescue from dofetilide block), less the hit threshold, % at 10 µM; actives 0.51% (n = 310,000); AID 1511;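 active = activation above the mean of controls blocked by dofetilide plus 5 SD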;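 note: thallium influx through hERG after potassium depolarization seen as dye fluorescence rise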
SUMO Mot1 rescue – inhibitors of SUMOylation pathway: yeast Mot1-301 growth rescue; actives 1% (n = 320,000); growth rescue, % at 18.8 µM; S. cerevisiae Mot1-301 growth rescue, ATP luminescence, 38.5C; percent above DMSO median, 100 means doubled;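 active = every valid replicate shows activation above 250% relative to neutral control wells; inactive = the rest, any valid replicate at or below 250%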;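 note: OY570 slx delta 5 strain wells were the positive control but not used for scaling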
KCC2 mod – modulators of human KCC2 chloride dependent transport. B-score of Tl+ flux slope (higher = more flux/activation; lower = inhibition) at 10 µM. Q9H2X9. KCC2 cells, thallium flux FluoZin-2 fluorescence. actives 2.2% (n = 190,000);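 active = thallium flux slope and its plate-corrected score both differing from the plate sample mean at a set confidence after two filtering rounds, in either direction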;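 note: slope of fluorescence scaled to starting intensity during 10 to 20 s after thallium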
AI-2 QS modul – Vibrio harveyi AI-2 quorum sensing modulation; activity change, % at 7.5 µM; actives 0.4% (n = 300,000); Vibrio harveyi JMH597 AI-2 luminescence/OD600 ratio, 9 h; hits give low values; strain lacks LuxN and CqsS sensors; 0 = neutral-control median; AID 2094; in the data active = activity change below about -75%, passing the limit was not always enough;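 note: luminescence divided by OD600 gain over 9 h not by final OD600 alone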
KCNQ1 block – human KCNQ1 channel inhibition. P51787. CHO-K1 KCNQ1, FluxOR thallium flux fluorescence; hits give high values. B-score at 10 µM. actives 1.3% (n = 310,000);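 active = compounds whose thallium flux B-score, printed positive for inhibition, exceeds three library SD while starting fluorescence stays within three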;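 note: channel opened by potassium depolarization with thallium stimulus after 20 min compound exposure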
KCNQ1 pot – potentiators or activators of human KCNQ1 potassium channel; CHO-K1 KCNQ1, thallium flux FluxOR fluorescence; hits give high values; B-score at 10 µM; actives 0.35% (n = 310,000); AID 2648;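 active = fluorescence ratio B-score, a plate-corrected score, at least three library SD, with initial intensity B-score within 5 SD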
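System: CHO-K1 cells stably expressing KCNQ1 / Medium: assay buffer for compound exposure, DMSO matched across wells / Reagent: thallium- and potassium-containing depolarizing buffer / Compound: one concentration, matched DMSO / Incubation: 20 min compound pretreatment at room temperature / Measured by: kinetic FluxOR fluorescence, 10 s baseline plus 110 s post-stimulus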
Yeast Mot1 SUMO – SUMO pathway inhibitors in yeast Mot1-301 growth | shares compounds with SUMO Mot1 rescue | S. cerevisiae Mot1-301 galactose growth, ATP luminescence, 24 h; -100 = growth of slx-deleted rescue strain | growth activity, percent, % at 42 µM | 2,300 tested, under 10 active;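 active = Signal drops as the depositor expects, and the fitted half-maximal dose is no more than ten times the top valid tested dose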;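 note: more negative values mean stronger growth rescue toward the control strain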
The depositor's hits bear a star. An excerpt weighted towards active compounds, which were near 4.2% of everything screened.

For Cc1nc(N/N=C\c2ccc3c(c2)OCO3)sc1C the results were hERG rescue -4, SUMO Mot1 rescue 497*, AI-2 QS modul 14, KCNQ1 block inactive, KCNQ1 pot inactive and Yeast Mot1 SUMO 0.
For COC(=O)c1ccc2c(C)c(C3(O)CCCCC3)[nH]c2c1 the results were SUMO Mot1 rescue 54.
O=C(c1ccc(OC2CCN(CCc3ccccc3)CC2)cc1)N1CCCC1 was read as hERG rescue -12, SUMO Mot1 rescue 608*, AI-2 QS modul 2, KCNQ1 block inactive, KCNQ1 pot inactive and Yeast Mot1 SUMO 0.
For COC(=O)[C@H](CC(C)C)N(Cc1ccccc1)S(=O)(=O)N(Cc1ccc(OC)cc1)[C@@H](CC(C)C)C(=O)OC the results were SUMO Mot1 rescue -1.
`COCCCn1c(SCC(=O)N2CCOCC2)nc2cc(Cl)ccc2c1=O` gave SUMO Mot1 rescue 10.
For CC(=O)c1c(C)[nH]c(C(=O)CN2C(=O)NC(CCc3ccccc3)C2=O)c1C (stereo not given) the results were hERG rescue -8, SUMO Mot1 rescue -15, KCC2 mod -0.041, AI-2 QS modul 15, KCNQ1 block inactive and KCNQ1 pot inactive.
Screening C/C(=N\NC(=S)NCCc1ccccc1)c1ccc(C#N)cc1 returned hERG rescue -7, SUMO Mot1 rescue 4, KCC2 mod 0.51, AI-2 QS modul 5, KCNQ1 block inactive and KCNQ1 pot inactive.
CC(C)[C@H](NC(=O)C1(c2ccccc2)CCN(C(=O)OC(C)(C)C)CC1)C(=O)O was read as hERG rescue -5, SUMO Mot1 rescue 607*, AI-2 QS modul 10, KCNQ1 block inactive, KCNQ1 pot inactive and Yeast Mot1 SUMO 0.
Screening O=C(Cn1nnc(-c2cccs2)n1)Nc1ccccc1C(F)(F)F returned hERG rescue -16, KCC2 mod 0.42, AI-2 QS modul 14, KCNQ1 block inactive and KCNQ1 pot inactive.
For COC(=O)c1ccc(Cl)c(NC(=O)CN(c2ccc(OC)c(OC)c2)S(C)(=O)=O)c1 the results were hERG rescue -2, SUMO Mot1 rescue 563*, KCC2 mod 1.1, AI-2 QS modul 12, KCNQ1 block inactive, KCNQ1 pot inactive and Yeast Mot1 SUMO 0.
CN(C)C(=O)CCN1CCOCC1 was read as hERG rescue -11, SUMO Mot1 rescue 560*, KCC2 mod 0.39, AI-2 QS modul 17, KCNQ1 block inactive, KCNQ1 pot inactive and Yeast Mot1 SUMO -1.
`COc1ccc(NC(=O)c2ccccc2-c2ccccc2)cc1` gave hERG rescue -8, SUMO Mot1 rescue 2, KCC2 mod -0.54, AI-2 QS modul 42, KCNQ1 block inactive and KCNQ1 pot inactive.
CC(C)c1ccc(OCC(=O)NN2C(=O)c3ccccc3C2=O)c(Br)c1 was read as hERG rescue 2, SUMO Mot1 rescue -1, AI-2 QS modul -5, KCNQ1 block inactive and KCNQ1 pot inactive.
Screening COc1ccc(-n2nc(C(=O)NCC(=O)N3CCCC3)c3ccccc3c2=O)c(OC)c1 returned hERG rescue -6, SUMO Mot1 rescue active, AI-2 QS modul 1, KCNQ1 block inactive, KCNQ1 pot inactive and Yeast Mot1 SUMO 1.
Screening Cc1cccc(CS(=O)(=O)Cc2ccc(C(=O)NCC3CCCO3)o2)c1 (stereo not given) returned hERG rescue -8, SUMO Mot1 rescue 667*, KCC2 mod -0.02, AI-2 QS modul -1, KCNQ1 block inactive, KCNQ1 pot inactive and Yeast Mot1 SUMO 1.
COc1cccc(CC(=O)Nc2ccc(S(=O)(=O)Nc3nc(C)cc(C)n3)cc2)c1 was read as hERG rescue -11, SUMO Mot1 rescue 34, KCC2 mod 0.049, AI-2 QS modul 16, KCNQ1 block inactive and KCNQ1 pot inactive.
